The source made the active and inactive calls. The calls are words filed in the database; no cut-off is given here.
Each compound was assayed on Plasmodium yoelii nigeriensis (assay: Antimalarial activity in multidrug-resistant Plasmodium yoelii nigeriensis infected Swiss mouse assessed as disease cure at 96 mg/kg, po two devided dose daily for 4 days by 28 day survival assay). Conditions: not given.
Format: functional
Summary of the method: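 Swiss mice of either sex (20 2 g) inoculated ip with 1 × 10⁶ MDR P. yoelii nigeriensis (chloroquine-, mefloquine-, halofantrine-resistant) parasites on day 0. Five mice per dose. Oral dosing in groundnut oil (0.1 mL per dose) from day 0 to 3, as two divided doses daily. Thin blood smears on day 4, then twice weekly to day 28. Mice without patent infection by day 28 scored cured; % protection = fraction of mice cured. β-arteether as positive control.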

Row | SMILES | Activity
1 | C=C(c1ccc(Br)cc1)[C@@H]1CO[C@@]2(CC[C@@]3(C)[C@H](CC[C@@H]4[C@@H]3CC[C@]3(C)[C@@H](O)CC[C@@H]43)C2)OO1 (relative stereo; form 1) [listing 1 of 2 here] | inactive
2 | C=C(c1ccc(Br)cc1)[C@@H]1CO[C@@]2(CC[C@@]3(C)[C@H](CC[C@@H]4[C@@H]3CC[C@]3(C)[C@@H]([C@H](C)C(C)=O)CC[C@@H]43)C2)OO1 (relative stereo; form 1) [listing 1 of 2 here] | inactive
3 | C=C(c1ccc(Br)cc1)[C@@H]1CO[C@@]2(CC[C@@]3(C)[C@H](CC[C@@H]4[C@@H]3CC[C@]3(C)[C@@H]([C@H](C)CCC(=O)OC)CC[C@@H]43)C2)OO1 (relative stereo; form 1) [listing 1 of 2 here] | inactive
4 | C=C(c1ccc(Cl)cc1)[C@@H]1CO[C@@]2(CC[C@@]3(C)[C@H](CC[C@@H]4[C@@H]3CC[C@]3(C)[C@@H](C(C)=O)CC[C@@H]43)C2)OO1 (relative stereo; form 1) [listing 1 of 2 here] | inactive
5 | C=C(c1ccc(Cl)cc1)[C@@H]1CO[C@@]2(CC[C@@]3(C)[C@H](CC[C@@H]4[C@@H]3CC[C@]3(C)[C@@H]([C@H](C)C(C)=O)CC[C@@H]43)C2)OO1 (relative stereo; form 1) [listing 1 of 2 here] | inactive
6 | C=C(c1ccc(Cl)cc1)[C@@H]1CO[C@@]2(CC[C@@]3(C)[C@H](CC[C@@H]4[C@@H]3CC[C@]3(C)[C@@H]([C@H](C)CCC(=O)OC)CC[C@@H]43)C2)OO1 (relative stereo; form 1) [listing 1 of 2 here] | inactive
7 | C=C(c1ccc(F)cc1)[C@@H]1CO[C@@]2(CC[C@@]3(C)[C@H](CC[C@@H]4[C@@H]3CC[C@]3(C)[C@@H](O)CC[C@@H]43)C2)OO1 (relative stereo; form 1) | inactive
8 | C=C(c1ccc(F)cc1)[C@@H]1CO[C@@]2(CC[C@@]3(C)[C@H](CC[C@@H]4[C@@H]3CC[C@]3(C)[C@@H]([C@H](C)C(C)=O)CC[C@@H]43)C2)OO1 (relative stereo; form 1) [listing 1 of 2 here] | inactive
9 | C=C(c1ccc(F)cc1)[C@@H]1CO[C@@]2(CC[C@@]3(C)[C@H](CC[C@@H]4[C@@H]3CC[C@]3(C)[C@@H]([C@H](C)CCC(=O)OC)CC[C@@H]43)C2)OO1 (relative stereo; form 1) [listing 1 of 2 here] | inactive
10 | C=C(c1ccccc1)[C@@H]1CO[C@@]2(CC[C@@]3(C)[C@H](CC[C@@H]4[C@@H]3CC[C@]3(C)[C@@H](C(C)=O)CC[C@@H]43)C2)OO1 (relative stereo; form 1) [listing 1 of 2 here] | inactive
11 | C=C(c1ccccc1)[C@@H]1CO[C@@]2(CC[C@@]3(C)[C@H](CC[C@@H]4[C@@H]3CC[C@]3(C)[C@@H](O)CC[C@@H]43)C2)OO1 (relative stereo; form 1) [listing 1 of 2 here] | inactive
12 | C=C(c1ccccc1)[C@@H]1CO[C@@]2(CC[C@@]3(C)[C@H](CC[C@@H]4[C@@H]3CC[C@]3(C)[C@@H]([C@H](C)C(C)=O)CC[C@@H]43)C2)OO1 (relative stereo; form 1) [listing 1 of 2 here] | inactive
13 | C=C(c1ccccc1)[C@@H]1CO[C@@]2(CC[C@@]3(C)[C@H](CC[C@@H]4[C@@H]3CC[C@]3(C)[C@@H]([C@H](C)CCC(=O)OC)CC[C@@H]43)C2)OO1 (relative stereo; form 1) [listing 1 of 2 here] | inactive
14 | C=C(c1ccc(Br)cc1)[C@@H]1CO[C@@]2(CC[C@@]3(C)[C@H](CC[C@@H]4[C@@H]3CC[C@]3(C)[C@@H](C(C)=O)CC[C@@H]43)C2)OO1 (relative stereo; form 2) [listing 1 of 2 here] | inactive
15 | C=C(c1ccc(Br)cc1)[C@@H]1CO[C@@]2(CC[C@@]3(C)[C@H](CC[C@@H]4[C@@H]3CC[C@]3(C)[C@@H]([C@H](C)C(C)=O)CC[C@@H]43)C2)OO1 (relative stereo; form 2) [listing 1 of 2 here] | inactive
16 | C=C(c1ccc(Br)cc1)[C@@H]1CO[C@@]2(CC[C@@]3(C)[C@H](CC[C@@H]4[C@@H]3CC[C@]3(C)[C@@H]([C@H](C)CCC(=O)OC)CC[C@@H]43)C2)OO1 (relative stereo; form 2) [listing 1 of 2 here] | inactive
17 | C=C(c1ccc(Cl)cc1)[C@@H]1CO[C@@]2(CC[C@@]3(C)[C@H](CC[C@@H]4[C@@H]3CC[C@]3(C)[C@@H]([C@H](C)C(C)=O)CC[C@@H]43)C2)OO1 (relative stereo; form 2) [listing 1 of 2 here] | inactive
18 | C=C(c1ccc(Cl)cc1)[C@@H]1CO[C@@]2(CC[C@@]3(C)[C@H](CC[C@@H]4[C@@H]3CC[C@]3(C)[C@@H]([C@H](C)CCC(=O)OC)CC[C@@H]43)C2)OO1 (relative stereo; form 2) [listing 1 of 2 here] | inactive
19 | C=C(c1ccc(F)cc1)[C@@H]1CO[C@@]2(CC[C@@]3(C)[C@H](CC[C@@H]4[C@@H]3CC[C@]3(C)[C@@H]([C@H](C)CCC(=O)OC)CC[C@@H]43)C2)OO1 (relative stereo; form 2) [listing 1 of 2 here] | inactive
20 | C=C(c1ccccc1)[C@@H]1CO[C@@]2(CC[C@@]3(C)[C@H](CC[C@@H]4[C@@H]3CC[C@]3(C)[C@@H]([C@H](C)CCC(=O)OC)CC[C@@H]43)C2)OO1 (relative stereo; form 2) | inactive

Each compound was assayed on Plasmodium yoelii nigeriensis (assay: Antimalarial activity in multidrug-resistant Plasmodium yoelii nigeriensis infected Swiss mouse assessed as suppression of parasitaemia at 96 mg/kg, po two devided dose daily for 4 days). Conditions: 96 mg/kg.
Format: functional
Summary of the method: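 Swiss mice of either sex (20 2 g) inoculated ip with 1 × 10⁶ MDR P. yoelii nigeriensis parasites on day 0. Five mice per dose, given oral doses in groundnut oil from day 0 to 3, twice daily. Parasitaemia read from thin blood smears on day 4. Suppression = [(C − T)/C] × 100 versus untreated controls. 100% means no parasites seen in 50 oil-immersion fields.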

Row | SMILES | Activity
21 | C=C(c1ccc(Cl)cc1)[C@@H]1CO[C@@]2(CC[C@@]3(C)[C@H](CC[C@@H]4[C@@H]3CC[C@]3(C)[C@@H]([C@H](C)CCC(=O)OC)CC[C@@H]43)C2)OO1 (relative stereo; form 1) [listing 2 of 2 here] | 56.02%
22 | C=C(c1ccccc1)[C@@H]1CO[C@@]2(CC[C@@]3(C)[C@H](CC[C@@H]4[C@@H]3CC[C@]3(C)[C@@H](O)CC[C@@H]43)C2)OO1 (relative stereo; form 1) [listing 2 of 2 here] | 69.36%
23 | C=C(c1ccc(Br)cc1)[C@@H]1CO[C@@]2(CC[C@@]3(C)[C@H](CC[C@@H]4[C@@H]3CC[C@]3(C)[C@@H](O)CC[C@@H]43)C2)OO1 (relative stereo; form 1) [listing 2 of 2 here] | 76.52%
24 | C=C(c1ccc(Cl)cc1)[C@@H]1CO[C@@]2(CC[C@@]3(C)[C@H](CC[C@@H]4[C@@H]3CC[C@]3(C)[C@@H]([C@H](C)C(C)=O)CC[C@@H]43)C2)OO1 (relative stereo; form 1) [listing 2 of 2 here] | 100%
25 | C=C(c1ccc(Br)cc1)[C@@H]1CO[C@@]2(CC[C@@]3(C)[C@H](CC[C@@H]4[C@@H]3CC[C@]3(C)[C@@H]([C@H](C)C(C)=O)CC[C@@H]43)C2)OO1 (relative stereo; form 1) [listing 2 of 2 here] | 56.73%
26 | C=C(c1ccccc1)[C@@H]1CO[C@@]2(CC[C@@]3(C)[C@H](CC[C@@H]4[C@@H]3CC[C@]3(C)[C@@H](C(C)=O)CC[C@@H]43)C2)OO1 (relative stereo; form 1) [listing 2 of 2 here] | 79.89%
27 | C=C(c1ccc(Cl)cc1)[C@@H]1CO[C@@]2(CC[C@@]3(C)[C@H](CC[C@@H]4[C@@H]3CC[C@]3(C)[C@@H](C(C)=O)CC[C@@H]43)C2)OO1 (relative stereo; form 1) [listing 2 of 2 here] | 90.98%
28 | C=C(c1ccc(F)cc1)[C@@H]1CO[C@@]2(CC[C@@]3(C)[C@H](CC[C@@H]4[C@@H]3CC[C@]3(C)[C@@H]([C@H](C)CCC(=O)OC)CC[C@@H]43)C2)OO1 (relative stereo; form 1) [listing 2 of 2 here] | 45.31%
29 | C=C(c1ccc(Br)cc1)[C@@H]1CO[C@@]2(CC[C@@]3(C)[C@H](CC[C@@H]4[C@@H]3CC[C@]3(C)[C@@H]([C@H](C)CCC(=O)OC)CC[C@@H]43)C2)OO1 (relative stereo; form 1) [listing 2 of 2 here] | 64.31%
30 | C=C(c1ccccc1)[C@@H]1CO[C@@]2(CC[C@@]3(C)[C@H](CC[C@@H]4[C@@H]3CC[C@]3(C)[C@@H]([C@H](C)C(C)=O)CC[C@@H]43)C2)OO1 (relative stereo; form 1) [listing 2 of 2 here] | 94.31%
31 | C=C(c1ccc(F)cc1)[C@@H]1CO[C@@]2(CC[C@@]3(C)[C@H](CC[C@@H]4[C@@H]3CC[C@]3(C)[C@@H]([C@H](C)C(C)=O)CC[C@@H]43)C2)OO1 (relative stereo; form 1) [listing 2 of 2 here] | 86.26%
32 | C=C(c1ccccc1)[C@@H]1CO[C@@]2(CC[C@@]3(C)[C@H](CC[C@@H]4[C@@H]3CC[C@]3(C)[C@@H]([C@H](C)CCC(=O)OC)CC[C@@H]43)C2)OO1 (relative stereo; form 1) [listing 2 of 2 here] | 20.6%
33 | C=C(c1ccc(Cl)cc1)[C@@H]1CO[C@@]2(CC[C@@]3(C)[C@H](CC[C@@H]4[C@@H]3CC[C@]3(C)[C@@H]([C@H](C)CCC(=O)OC)CC[C@@H]43)C2)OO1 (relative stereo; form 2) [listing 2 of 2 here] | 45.23%
34 | C=C(c1ccc(Br)cc1)[C@@H]1CO[C@@]2(CC[C@@]3(C)[C@H](CC[C@@H]4[C@@H]3CC[C@]3(C)[C@@H](C(C)=O)CC[C@@H]43)C2)OO1 (relative stereo; form 2) [listing 2 of 2 here] | 89.78%
35 | C=C(c1ccc(Cl)cc1)[C@@H]1CO[C@@]2(CC[C@@]3(C)[C@H](CC[C@@H]4[C@@H]3CC[C@]3(C)[C@@H]([C@H](C)C(C)=O)CC[C@@H]43)C2)OO1 (relative stereo; form 2) [listing 2 of 2 here] | 34.65%
36 | C=C(c1ccc(Br)cc1)[C@@H]1CO[C@@]2(CC[C@@]3(C)[C@H](CC[C@@H]4[C@@H]3CC[C@]3(C)[C@@H]([C@H](C)C(C)=O)CC[C@@H]43)C2)OO1 (relative stereo; form 2) [listing 2 of 2 here] | 41.83%
37 | C=C(c1ccc(F)cc1)[C@@H]1CO[C@@]2(CC[C@@]3(C)[C@H](CC[C@@H]4[C@@H]3CC[C@]3(C)[C@@H]([C@H](C)CCC(=O)OC)CC[C@@H]43)C2)OO1 (relative stereo; form 2) [listing 2 of 2 here] | 33.13%
38 | C=C(c1ccc(Br)cc1)[C@@H]1CO[C@@]2(CC[C@@]3(C)[C@H](CC[C@@H]4[C@@H]3CC[C@]3(C)[C@@H]([C@H](C)CCC(=O)OC)CC[C@@H]43)C2)OO1 (relative stereo; form 2) [listing 2 of 2 here] | 18.57%
